Reference: the RNAGym collection of RNA variant scans (doi:10.1126/science.aae0568)
This sample holds only a part of the variants without activity.

B1: tRNA (parent)
chain: GUUCCGUUGGCGUAAUGGUAACGCGUCUCCCUCCUAAGGAGAAGACUGCGGGUUCGAGUCCCGUACGGAACG

Variants of: B1
Assay: yeast fitness relative to wild type (ratio to wild type); higher = fitter; tRNA-Arg(CCU), competitive growth, 37 C, YPD
Method in brief: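 Start and end populations of a pooled competition were compared by 100-nucleotide paired-end sequencing of gene amplicons. The Saccharomyces cerevisiae strains carried tRNA-Arg(CCU) gene variants at the native genomic locus, synthesised with a 3% per-site mutation rate at 69 sites, and competed in YPD at 37°C for 24 hours in six parallel replicates. Darwinian fitness relative to wild type was based on the change in genotype frequencies. Genotypes required ≥ 100 starting reads, and estimates < 0.5 were set to 0.5.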

Variant	yeast fitness
G6A C31U A43U	0.529
G6A C27G A36C A42C	0.58
G6A U19A G44A	≤ 0.5
G6A G44A	0.737
G6A G9C C11G C22A C30U C31G G67U	≤ 0.5
G6A G17C G18C A45G G58C C66U	≤ 0.5
G6A U28A G51A A57U	≤ 0.5
G6A C11G A21C C22G C30G A45U	≤ 0.5
G6A U26C C62G	0.515
G6A C34G A37U C49G	0.532
G6A G9C U32C A36G	≤ 0.5
G6A U47G	0.594
G6A C24U G67A	0.72
G6A U8G A45U G48C	≤ 0.5
G6A G9C A14G	≤ 0.5
G6A G18C C30G C34A A37C A65U	0.584
G6A C11G G17U G38A A43U U54A	≤ 0.5
G6A G39C	0.821
G6A U19G C33U C34U	≤ 0.5
G6A C31G C34U C46U G56A	≤ 0.5
G6A C24G G39C C61U C66U	≤ 0.5

Variant	yeast fitness
G6A C11A C49U A65G	≤ 0.5
G6A A65C	0.945
G6A U16G A21G A40G A42U	0.535
G6A G56C	0.672
G6A G56A	0.852
G6A C29G U35G C61U	≤ 0.5
G6A G9C A21C C30U A45U C55A	0.517
G6A C31G C61U	≤ 0.5
G6A C24A	0.654
G6A C34A C46U A65C	≤ 0.5
G6A U13A U26C C30G A65C	≤ 0.5
G6A C24U U32G A40U	≤ 0.5
G6A U16C C27G C33A G38C A42G	≤ 0.5
G6A C66U G67A	0.661
G6A C30A C31G G39C	0.534
G6A G12A C27G G68C A70U	0.549
G6A C27U A42U	≤ 0.5
G6A C22U G23C C49G U53G A57G	≤ 0.5
G6A G68C A69G	0.568
G6A C11A A57C G68A	0.549
G6A U26A C33A G51C C62U	0.591

Variant	yeast fitness
G6A C33A G58A G63C	≤ 0.5
G6A C29G A69C	≤ 0.5
G6C A15U A43U A65U	≤ 0.5
G6A C46A	0.97
G6A C30U A37G	≤ 0.5
G6A G9C C31U	≤ 0.5
G6A C29G U32C A69C	≤ 0.5
G6A C49U	0.959
G6A G12A A21G C46A	0.636
G6A C46G U64A	0.667
G6A G9A C24G U35A G48C	≤ 0.5
G6A C11A A40G	≤ 0.5
G6A G12C C27A A37G C49U	≤ 0.5
G6A G23C G41C C49U	≤ 0.5
G6A C34U A40G G68A	≤ 0.5
G6A G10C C30A A69U	0.786
G6A G12A	0.764
G6A G18A G23C U26A C30U U35A A43G	≤ 0.5
G6A C22G A69C	0.591
G6A C11U C27A	0.719
G6C A14G A20C U47C U64A G67A	≤ 0.5

Variant	yeast fitness
G6A C30A A45U	0.667
G6A G12A C27U C30G C55U A57C	≤ 0.5
G6C A21G A57C	≤ 0.5
G6A C29G	0.634
G6A C29U	0.748
G6C A20G	0.773
G6C A20C	0.773
G6A U13G C27U C61G	0.667
G6A U8A G44C A57U	≤ 0.5
G6A C11G A21G C27G C29U U35G G56C G63A U64C G67C	≤ 0.5
G6A C33U	0.649
G6C A14G A20C G68C	≤ 0.5
G6A C30U G51C	≤ 0.5
G6A G17A A69U	0.551
G6A C22A U35A	≤ 0.5
G6A C24U A36C A43U A69U	≤ 0.5
G6A C24U A65C	≤ 0.5
G6A G18A G41C	≤ 0.5
G6A U16A C61G G67U	≤ 0.5
G6A A57C A65C A70C	0.609
G6A C33G U47A U64G	0.558
